# This is a sample that favours compounds with a hit; in the whole collection about 4.8% have one here.
# 697 NFkB inh – lowers PMA/ionomycin-induced NF-kB signal in 697 B cells | 697 B-cell NF-kB luciferase reporter, 16 h | inhibition, % at 4 µM | actives 0.33% (n = 330,000); in the data active means inhibition above about 35%
# Jurkat NFkB inh – lowers PMA/ionomycin-induced NF-kB signal in Jurkat cells; PMA/ionomycin-induced NF-kB luciferase reporter, luminescence; actives 0.53% (n = 330,000); inhibition, % at 4 µM; in the data active means inhibition above about 50%
# T cruzi repl – blocks replication of Trypanosoma cruzi. T. cruzi beta-gal in NIH3T3, luminescence, 90 h. inhibition, % (no concentration beside the values). actives 1.4% (n = 300,000);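 active means mean inhibition across valid replicates above about 55%, limit read from the data; inconclusive means mean below that limit but half or more replicates reach it; inactive means mean below it, under half of replicates reach it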;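 further: signal also drops with host cell toxicity which is not excluded here; 0% = plate median of DMSO wells and 100% = zero luminescence signal; higher percent means less beta-gal luminescence so fewer parasites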
#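 Read-out: Parasite load inhibition, % | Test system: Mouse NIH/3T3 fibroblasts infected with β-gal-expressing T. cruzi Tulahuen C4 | Amount: 5,000 cells/well | Medium: DMEM, 2% fetal bovine serum | Signal: GalScreen β-gal luminescence, detergent lysis, 60 min | Timing: 3 h attach, ≥90 h co-culture | Also added: Tulahuen C4 trypomastigotes, 5000/well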
# HSF-1 act – increases HSF-1 driven luciferase reporter signal. NIH3T3-HGL HSF-1 luciferase reporter, MG132, 8 h; 100% = twice DMSO control signal. activation, % at 9 µM. actives 1.7% (n = 300,000);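 active means mean replicate activation of at least 50% with a set share of replicates each reaching 50%; inconclusive means only one of those two conditions met; inactive means mean below 50% and too few replicates reaching it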;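 further: 0% = median of the neutral control wells and 100% = twice that signal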
# GPR7 antag – antagonists of human GPR7 (neuropeptides B/W receptor 1); GPR7-expressing cells, fluorescence antagonist assay; inhibition, % at 4.4 µM; actives 1.1% (n = 290,000); AID 1861; in the data active means inhibition above about 16%, passing the limit was not always enough;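 further: cells stimulated with the agonist NPW; 0% = agonist with vehicle and 100% = vehicle without agonist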
# Target sequence (P48145 whole entry, looked up): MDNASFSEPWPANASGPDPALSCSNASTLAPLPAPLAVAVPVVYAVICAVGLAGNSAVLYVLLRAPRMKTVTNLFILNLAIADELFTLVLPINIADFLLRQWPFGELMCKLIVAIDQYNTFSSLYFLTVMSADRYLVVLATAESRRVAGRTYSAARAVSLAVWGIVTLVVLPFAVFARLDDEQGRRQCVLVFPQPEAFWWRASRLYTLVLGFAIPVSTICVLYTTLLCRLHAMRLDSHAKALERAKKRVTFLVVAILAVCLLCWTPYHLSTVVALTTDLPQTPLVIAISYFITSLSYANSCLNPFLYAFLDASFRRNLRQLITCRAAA
# HSF1 inh – HSF1 inhibition | AID 2098 | NIH3T3-HGL HSE-luciferase, MG132-induced, luminescence 8 h; active compounds read low | actives 0.77% (n = 300,000) | activity change, negative = inhibition, % at 7.5 µM (by protocol);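 active means more than half of replicate wells show activity change below -50%, luminescence cut by over half; inconclusive means some wells, but at most half, below -50%; inactive means no replicate well below -50%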;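 further: luciferase reports HSF-1 transcriptional activity via heat shock element; 0% = median of DMSO wells and -100% = zero luminescence signal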
# GPR7 antag cf – human GPR7 antagonism, confirmation assay; shares compounds with GPR7 antag; GPR7-expressing cells, calcium fluorescence antagonist mode; inhibition, % at 4.4 µM; actives 52% (n = 2,400); AID 1952; in the data active means inhibition above about 24%;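 further: stimulated with the GPR7 agonist NPW; 0% = agonist plus vehicle and 100% = vehicle alone without agonist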
# MCHR1 antag – MCHR1 (human) antagonism in GPR7 counter-screen. shares compounds with GPR7 antag. MCHR1-expressing cells, fluorescence antagonist assay. inhibition, % at 4.4 µM. actives 62% (n = 2,400). AID 2148; in the data active means inhibition above about 22%;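 further: 0% = vehicle with agonist and 100% = vehicle without agonist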
# * = called active by the depositor; u = inconclusive; x = not tested or not shown.
SMILES,697 NFkB inh,Jurkat NFkB inh,T cruzi repl,HSF-1 act,GPR7 antag,HSF1 inh,GPR7 antag cf,MCHR1 antag
COc1cc(NC(=O)Cn2cnc(S(=O)(=O)N3CCOCC3)c2)cc(OC)c1OC,-19,-5,-2,25,-12,7,x,x
Cc1nnc(N/N=C/c2c[nH]c3ccccc23)[nH]c1=O,1,8,-1,3,29*,6,-10,2
COc1ccc(Cl)c(N2CCN(CCCNC(=O)Nc3ccc(C)cc3)CC2)c1,4,9,28,20,31*,5,22,42*
CCC(=O)Nc1nc2ccccc2n1Cc1ccccc1Cl,-24,4,-2,11,3,-1,x,x
O=C(NC(=S)Nc1ccc2c(c1)OCCO2)c1ccco1,-148,-86,-9,33,-1,17,x,x
O=C(c1ccc(Cl)c(Cl)c1)N(Cc1ccco1)c1ccc(O)cc1,22,3,7,19,29*,-3,3,4
CCc1ccc(CN(Cc2cccnc2)C(=O)/C=C/c2ccc(OC)cc2)cc1,-13,11,64*,5,39*,13,32*,49*
COC(=O)C(CCSC)NS(=O)(=O)c1ccc(Cl)cc1 (stereo not drawn),7,3,-16,26,-5,-1,x,x
Cc1ccc2[nH]c3c(c2c1)CNCC3,4,1,0,-4,-12,-10,x,x
Cc1cc(NC(=O)CCN2C(=O)/C(=C/c3ccccc3F)SC2=S)no1,19,3,-1,-2,2,1,x,x
CCC(=O)c1c(NC(CC)CO)cc(C)oc1=O (stereo not drawn),12,6,-2,0,-8,-5,x,x
S=C(NCCN1CCCCC1)Nc1ccc(Br)cc1,-1,-14,14,7,38*,4,9,13
CCCCNc1c(-c2ccc(SC(C)CC)cc2)nc2cnccn12 (stereo not drawn),-59,6,x,x,x,x,x,x
Nc1cccc(-c2nc3ccc(C(=O)c4ccccc4)cc3[nH]2)c1,-79,-45,-3,29,43*,15,27*,63*
COc1ccc(OC)c(C(=O)COC(=O)c2cccnc2SC)c1,8,3,x,x,x,x,x,x
Cc1cc2c(cc(C(=O)N3CCC(C(=O)N4CCCC4)CC3)n2Cc2c(F)cccc2Cl)o1,-6,6,16,-4,27*,-7,20,12
COc1ccc(S(=O)(=O)N2CCN(CC(=O)Nc3cccc(OC)c3)CC2)cc1,-12,17,-5,21,35*,-2,25*,16
CN(c1ccccc1)S(=O)(=O)c1ccc(C(=O)NCCc2ccc(F)cc2)cc1,20,-8,10,6,27*,4,23,18
CCN1C(=O)c2cccc3c(S(=O)(=O)N4CCNCC4)ccc1c23,29,11,x,x,x,x,x,x
OC(COc1ccc(OCc2ccccc2)cc1)CN1CCOCC1 (stereo not drawn),-16,-11,1,-4,-16,1,x,x
COc1ccc(CCNC(=O)CN(Cc2ccc(Cl)cc2)S(C)(=O)=O)cc1,-11,16,-14,-10,25*,6,13,13
NC(C(=O)O)C(c1ccccc1)C(F)F (stereo not drawn),5,-18,-6,0,-7,-14,x,x
CC(c1ccon1)N(C)C(=O)CCc1nnc(C2(c3ccc(Cl)cc3)CCC2)o1 (stereo not drawn),-8,-12,4,4,25*,2,-6,4
Cc1ccccc1C(=O)c1c[nH]c(C(=O)N2CCN(c3ccccc3F)CC2)c1,14,14,5,-28,-16,-17,x,x
O=C(c1ccc(CN2CCOCC2)cc1)N1CCN(c2cccc(Cl)c2)CC1,-15,-14,u,49,9,11,x,x
CCCNC(=O)C1CC(=O)N(c2ccc(OCc3ccc(Cl)cc3)cc2)C1 (stereo not drawn),-30,-128,0,16,-13,10,x,x
